From ChEMBL document CHEMBL4011605, “N-Piperonyl substitution on aminoquinoline-pyrimidine hybrids: Effect on the antiplasmodial potency” (Eur J Med Chem, 2017)
Activity calls are given as the source filed them. No cut-off for these calls is given here.

Assays:
[1] = tested on: Plasmodium falciparum; assay: Antiplasmodial activity against chloroquine-sensitive Plasmodium falciparum D6 infected in red blood cells after 72 hrs by Malstat reagent based LDH assay; type: functional, cell-based; conditions: D6, 72 h
[2] = tested on: Plasmodium falciparum; assay: Antiplasmodial activity against chloroquine-resistant Plasmodium falciparum W2 infected in red blood cells after 72 hrs by Malstat reagent based LDH assay; type: functional, cell-based; conditions: W2, 72 h
[3] = tested on: Vero; assay: Cytotoxicity against African green monkey Vero cells up to 9 uM; type: cell-based; conditions: chlorocebus sabaeus
[4] = Selectivity index, ratio of IC50 for African green monkey Vero cells to IC50 for chloroquine-sensitive Plasmodium falciparum D6; type: toxicity; conditions: read-out: Ratio IC50
Summary of the method: (§1)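 Selectivity index is the ratio of the VERO cytotoxicity IC50 to the antiplasmodial IC50 for the strain named. VERO cells were tested up to a highest concentration of 9 µM.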

[5] = Selectivity index, ratio of IC50 for African green monkey Vero cells to IC50 for chloroquine-resistant Plasmodium falciparum W2; type: toxicity; conditions: read-out: Ratio IC50; summary of the method: as §1
[6] = tested on: Plasmodium falciparum; assay: Potency index, ratio of chloroquine IC50 to compound IC50 for chloroquine-resistant Plasmodium falciparum W2; type: functional
[7] = tested on: Vero; assay: Cytotoxicity against African green monkey Vero cells; type: cell-based; conditions: chlorocebus sabaeus
Summary of the method: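 VERO (mammalian) cells were exposed to compounds up to a highest tested concentration of 9 µM. Cytotoxicity was expressed as IC50.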

[8] = tested on: Heme; assay: Binding affinity to monomeric heme (unknown origin) assessed as decrease in intensity of soret band at 0.5 to 70 uM at pH 5.4 and 7.4 by titration based UV-vis spectrophotometric analysis
Summary of the method: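 Hemin stock (1.0 mM in DMSO, kept at 4 °C in the dark) is diluted daily to 10 µM monomeric heme in 0.02 M HEPES pH 7.4 or 0.02 M MES pH 5.4. Drug comes from a 1.0 mM DMSO stock and is titrated at 0.5–70 µM. After each addition the sample is mixed and the Soret band at 402 nm is read.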

[9] = tested on: Heme; assay: Binding affinity to monomeric heme (unknown origin) assessed as mole fraction of compound required to show 1:1 stoichiometry for heme-compound complex at pH 5.4 to 7.4 by Job's plot method
Summary of the method: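 Binding stoichiometry with monomeric heme is found by Job's continuous variation. Total drug plus heme is held at 10 µM, at pH 7.4 (HEPES) and at pH 5.4 (MES), with heme from a DMSO hemin stock. Absorbance is plotted against drug mole fraction.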

[10] = tested on: mu-oxodimeric heme; assay: Binding affinity to mu-oxodimeric heme (unknown origin) in aqueous NaOH solution at 0.5 to 70 uM at pH 5.8 by titration-based UV-vis spectrophotometric analysis
Summary of the method: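 µ-Oxodimeric heme: hemin chloride is dissolved to 1.0 mM in 0.1 M aqueous NaOH with 30 min sonication, then diluted to 10 µM in 20 mM phosphate pH 5.8. Aliquots of a 1.0 mM drug stock are added stepwise (0.5–70 µM), and absorbance at 362 nm is recorded.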

[11] = tested on: mu-oxodimeric heme; assay: Binding affinity to mu-oxodimeric heme (unknown origin) in aqueous NaOH solution assessed as 1:1 stoichiometry for heme-compound complex at 10 uM at pH 5.8 by Job's plot method

SMILES | IC50 [1] [nM] | IC50 [2] [nM] | Activity [3] | selectivity ratio [4] | selectivity ratio [5] | Ratio IC50 [6] | IC50 [7] [nM] | Activity [8] | Activity [9] [molar ratio] | Activity [10] | Activity [11]
Cc1cc(N2CCCCC2)nc(N(CCNc2ccnc3cc(Cl)ccc23)Cc2ccc3c(c2)OCO3)n1 | 170 | < 430 | Non-Toxic | > 53.6 | > 15.9 | – | – | – | – | – | –
Cc1cc(N2CCCCC2)nc(N(CCCNc2ccnc3cc(Cl)ccc23)Cc2ccc3c(c2)OCO3)n1 | 150 | 360 | Non-Toxic | > 57.2 | > 24.2 | – | – | – | – | – | –
Cc1cc(N(CCNc2ccnc3cc(Cl)ccc23)Cc2ccc3c(c2)OCO3)nc(Cl)n1 | 590 | 780 | Non-Toxic | > 16.8 | > 12.3 | – | – | – | – | – | –
Cc1cc(N2CCCC2)nc(N(CCNc2ccnc3cc(Cl)ccc23)Cc2ccc3c(c2)OCO3)n1 | 150 | 930 | Non-Toxic | > 59.2 | > 9.8 | – | – | – | – | – | –
Cc1cc(Cl)nc(N(CCNc2ccnc3cc(Cl)ccc23)Cc2ccc3c(c2)OCO3)n1 | 480 | 1010 | Non-Toxic | > 20.5 | > 9.8 | – | – | – | – | – | –
CCN1CCN(c2cc(C)nc(N(CCCNc3ccnc4cc(Cl)ccc34)Cc3ccc4c(c3)OCO4)n2)CC1 | 120 | 220 | Non-Toxic | > 71.1 | > 37.9 | 2 - 5 | – | – | – | – | –
Cc1cc(N(CCCNc2ccnc3cc(Cl)ccc23)Cc2ccc3c(c2)OCO3)nc(N2CCCCC2)n1 | 150 | 990 | Non-Toxic | > 59.8 | > 8.8 | – | – | – | – | – | –
Clc1ccc2c(NCCNCc3ccc4c(c3)OCO4)ccnc2c1 | 30 | 50 | Non-Toxic | > 243 | > 54.3 | 8 | – | – | – | – | –
Cc1cc(Cl)nc(N(CCCNc2ccnc3cc(Cl)ccc23)Cc2ccc3c(c2)OCO3)n1 | 1110 | 5160 | Non-Toxic | > 8.6 | > 1.9 | – | – | – | – | – | –
Cc1cc(N(CCCNc2ccnc3cc(Cl)ccc23)Cc2ccc3c(c2)OCO3)nc(N2CCCC2)n1 | 50 | 90 | Non-Toxic | > 192 | > 96.9 | 2 - 5 | – | – | – | – | –
CCN1CCN(c2cc(C)nc(N(CCNc3ccnc4cc(Cl)ccc34)Cc3ccc4c(c3)OCO4)n2)CC1 | 30 | 140 | Non-Toxic | > 239 | > 60.4 | 2 - 5 | – | – | – | – | –
Cc1cc(N2CCCC2)nc(N(CCCNc2ccnc3cc(Cl)ccc23)Cc2ccc3c(c2)OCO3)n1 | 120 | 590 | Non-Toxic | > 76.7 | > 15.1 | – | – | – | – | – | –
Cc1cc(N2CCOCC2)nc(N(CCCNc2ccnc3cc(Cl)ccc23)Cc2ccc3c(c2)OCO3)n1 | 130 | 930 | – | 67 | 9.4 | – | 8680 | – | – | – | –
CCN1CCN(c2nc(C)cc(N(CCNc3ccnc4cc(Cl)ccc34)Cc3ccc4c(c3)OCO4)n2)CC1 | 20 | 50 | Non-Toxic | > 243 | > 60.4 | 8 | – | Active | 0.5 | Active | Active
Cc1cc(N(CCCNc2ccnc3cc(Cl)ccc23)Cc2ccc3c(c2)OCO3)nc(N2CCOCC2)n1 | 150 | 910 | Non-Toxic | > 60 | > 9.5 | – | – | – | – | – | –
Clc1ccc2c(NCCCNCc3ccc4c(c3)OCO4)ccnc2c1 | 40 | 100 | Non-Toxic | > 243 | > 84.5 | 2 - 5 | – | – | – | – | –
Cc1cc(N(CCCNc2ccnc3cc(Cl)ccc23)Cc2ccc3c(c2)OCO3)nc(Cl)n1 | 460 | 1140 | Non-Toxic | > 20.9 | > 8.4 | – | – | – | – | – | –
Cc1cc(N(CCNc2ccnc3cc(Cl)ccc23)Cc2ccc3c(c2)OCO3)nc(N2CCCC2)n1 | 40 | 100 | Non-Toxic | > 243 | > 243 | – | – | – | – | – | –
Cc1cc(N2CCOCC2)nc(N(CCNc2ccnc3cc(Cl)ccc23)Cc2ccc3c(c2)OCO3)n1 | 130 | 810 | – | 51.4 | 8.5 | – | 6860 | – | – | – | –
Cc1cc(N(CCNc2ccnc3cc(Cl)ccc23)Cc2ccc3c(c2)OCO3)nc(N2CCOCC2)n1 | 50 | 220 | Non-Toxic | > 243 | > 66.8 | 2 - 5 | – | – | – | – | –
CCN(CC)CCCC(C)Nc1ccnc2cc(Cl)ccc12 (stereo not drawn) [CHLOROQUINE] | – | – | Non-Toxic | – | – | – | – | – | – | – | –
CCN1CCN(c2nc(C)cc(N(CCCNc3ccnc4cc(Cl)ccc34)Cc3ccc4c(c3)OCO4)n2)CC1 | 40 | 170 | Non-Toxic | > 194 | > 47.6 | 2 - 5 | – | – | – | – | –
Cc1cc(N(CCNc2ccnc3cc(Cl)ccc23)Cc2ccc3c(c2)OCO3)nc(N2CCCCC2)n1 | 50 | 290 | Non-Toxic | > 174 | > 30.5 | – | – | – | – | – | –
